Experiments:
[1] = folding enthalpy; higher = less favourable; fluorescence melt of hairpins on a sequencing array, two-state fit; conditions: sodium 0.088 M
Procedure, shortened: (§1)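 Cy3 signals were normalised both to pre-quench Cy3 and to control constructs. They came from library hairpins carrying annealed Cy3 and quencher oligos on a sequenced MiSeq flow cell, imaged in 50 mM Na-HEPES pH 8.0, 25 mM NaCl, in 2.5 °C steps up to 60 °C. Bootstrapped two-state fits gave melting temperature and folding enthalpy, and four replicates were combined by inverse variance. Fitted temperatures were then raised by 9.35 °C to match UV melts.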

[2] = melting temperature; fluorescence melt of hairpins on a sequencing array, two-state fit, raised by 9.35 °C to match UV melts; conditions: sodium 0.088 M
Procedure, shortened: as §1

| Sequence | folding enthalpy [1] | Tm [2] |
| --- | --- | --- |
| GACAATGAAAATTGTC ((((((....)))))) | -31.3 kcal/mol | 51.6 °C |
| GACACAACGAAAGTTGTC (((..(((....)))))) | -9.73 kcal/mol | 38.7 °C |
| GACACACCGAAAGGTGTC (((..(((....)))))) | -8 kcal/mol | 37.3 °C |
| GACACAGCGAAAGCTGTC (((..(((....)))))) | -8.05 kcal/mol | 32.3 °C |
| GACACAGGAAACTGTACC (..((((....))))..) | -11.1 kcal/mol | 25.1 °C |
| GACACAGGAAACTGTGTC (((((((....))))))) | -47.9 kcal/mol | 62.5 °C |
| GACACCGAAAGGTAAGTC ((((((....)))..))) | -20.2 kcal/mol | 38.5 °C |
| GACACCGAAAGGTGCGTC ((((((....)))..))) | -10.2 kcal/mol | 45.7 °C |
| GACACGGGAAACCATGTC ((((.((....)).)))) | -32.9 kcal/mol | 39.9 °C |
| GACACGGGAAACCGTGCC (.(((((....))))).) | -13.8 kcal/mol | 48.4 °C |
| GACACTGGAAACAGTACC (..((((....))))..) | -13 kcal/mol | 24.2 °C |
| GACACTGGAAACAGTATC ((.((((....)))).)) | -17.6 kcal/mol | 30.4 °C |
| GACAGAACGAAAGTTGTC (((..(((....)))))) | -28.2 kcal/mol | 36.8 °C |
| GACAGACGAAAGTCAGTC (((.(((....))).))) | -28.2 kcal/mol | 51.7 °C |
| GACAGAGGAAACCCTGTC (((((.(....).))))) | -32.9 kcal/mol | 42.5 °C |
| GACAGCGAAAGCTACGTC ((((((....)))..))) | -13.8 kcal/mol | 39.8 °C |
| GACAGCGAAAGCTTGGTC ((((((....)))..))) | -17.9 kcal/mol | 40 °C |
| GACAGCGGAAACGCTATC ((.((((....)))).)) | -14 kcal/mol | 36.7 °C |
| GACAGGAAACTGTC (((((....))))) | -31.3 kcal/mol | 51.6 °C |
| GACAGGGGAAACCCCATC ((..(((....)))..)) | -13.2 kcal/mol | 27.1 °C |
| GACAGGGGAAACTCTGTC (((((.(....).))))) | -35 kcal/mol | 48.1 °C |
| GACAGTACGAAAGTAGTC (((..(((....)))))) | -16.2 kcal/mol | 31.1 °C |
| GACAGTGGAAACACTATC ((.((((....)))).)) | -15.9 kcal/mol | 29.5 °C |

| Sequence | folding enthalpy [1] | Tm [2] |
| --- | --- | --- |
| GACATAGGAAACCATGTC (((((.(....).))))) | -29.1 kcal/mol | 37.5 °C |
| GACATCCCGAAAGGGGTC (((..(((....)))))) | -11.1 kcal/mol | 34.4 °C |
| GACATCCGAAAGGAGGTC (((.(((....))).))) | -40 kcal/mol | 57.9 °C |
| GACATGAAAATGTC (((((....))))) | -24 kcal/mol | 50.4 °C |
| GACATGACGAAAGTCGTC (((..(((....)))))) | -10.3 kcal/mol | 41.6 °C |
| GACATGCCGAAAGGCGTC (((..(((....)))))) | -11.1 kcal/mol | 41.2 °C |
| GACATGGCGAAAGCCGTC (((..(((....)))))) | -10.1 kcal/mol | 50.7 °C |
| GACATGGGAAACCATGCC (.(((((....))))).) | -15.1 kcal/mol | 42.8 °C |
| GACATGGGAAACCATGTC (((((((....))))))) | -42.8 kcal/mol | 61.3 °C |
| GACATGGGAAACTGTGTC ((((..(....)..)))) | -28.2 kcal/mol | 37.2 °C |
| GACATTGCGAAAGCAGTC (((..(((....)))))) | -10 kcal/mol | 32.4 °C |
| GACATTGGAAACGATGTC (((((.(....).))))) | -36.1 kcal/mol | 46.7 °C |
| GACCAACGAAAGTTGTC (((.(((....)))))) | -14.5 kcal/mol | 40.8 °C |
| GACCAAGGAAACTCGGTC ((((.((....)).)))) | -29.3 kcal/mol | 37.8 °C |
| GACCACCGAAAGGTCGTC (((.(((....))).))) | -29.5 kcal/mol | 45.1 °C |
| GACCACCGAAAGGTTGTC (((.(((....))).))) | -32.2 kcal/mol | 48.2 °C |
| GACCACGAAAGTGAGTC ((((((....))).))) | -30.5 kcal/mol | 52.2 °C |
| GACCACGAAAGTGATGTC ((((((....)))..))) | -17.6 kcal/mol | 38.3 °C |
| GACCACGAAAGTGCCGTC ((((((....)))..))) | -12 kcal/mol | 33.6 °C |
| GACCACGAAAGTGCGTC ((((((....))).))) | -22.8 kcal/mol | 53.7 °C |
| GACCACGAAAGTGGGTC ((((((....))).))) | -13.7 kcal/mol | 60.1 °C |
| GACCACGAAAGTGTCGTC ((((((....)))..))) | -18.7 kcal/mol | 44.8 °C |
| GACCACGGAAACGTGACC (..((((....))))..) | -8.43 kcal/mol | 29.2 °C |

| Sequence | folding enthalpy [1] | Tm [2] |
| --- | --- | --- |
| GACCAGCGAAAGCTGTC (((.(((....)))))) | -11.3 kcal/mol | 45 °C |
| GACCAGGCGAAAGCCGTC (((..(((....)))))) | -7.64 kcal/mol | 36.2 °C |
| GACCAGGGAAACCTAGTC (((.(((....))).))) | -16.9 kcal/mol | 32.7 °C |
| GACCATGGAAACATGGTC (((((((....))))))) | -43.1 kcal/mol | 65.1 °C |
| GACCCACGAAAGTGCGTC (((.(((....))).))) | -26.1 kcal/mol | 46.7 °C |
| GACCCACGAAAGTGGTC (((.(((....)))))) | -13.3 kcal/mol | 51.5 °C |
| GACCCCCGAAAGGGTGTC (((.(((....))).))) | -25 kcal/mol | 51.8 °C |
| GACCCCGAAAGGGAAGTC ((((((....)))..))) | -16.1 kcal/mol | 42.1 °C |
| GACCCCGAAAGGGGCGTC ((((((....)))..))) | -11.7 kcal/mol | 61.4 °C |
| GACCCCGAAAGGGGTGTC ((((((....)))..))) | -9.59 kcal/mol | 60.6 °C |
| GACCCCGGAAACGGGGCC (.(((((....))))).) | -12.9 kcal/mol | 53.6 °C |
| GACCCGACGAAAGTCGTC (((..(((....)))))) | -6.62 kcal/mol | 25.9 °C |
| GACCCGCGAAAGCGGTC (((.(((....)))))) | -10 kcal/mol | 52.1 °C |
| GACCCTGGAAACAAGGTC ((((.((....)).)))) | -27.1 kcal/mol | 35.3 °C |
| GACCCTGGAAACAGGGCC (.(((((....))))).) | -17.2 kcal/mol | 47.2 °C |
| GACCGCCGAAAGGCAGTC (((.(((....))).))) | -20.9 kcal/mol | 54.3 °C |
| GACCGCGAAAGCGAGGTC ((((((....)))..))) | -19.2 kcal/mol | 56.6 °C |
| GACCGCGAAAGCGCCGTC ((((((....)))..))) | -14.1 kcal/mol | 36.6 °C |
| GACCGCGAAAGCGTAGTC ((((((....)))..))) | -14.6 kcal/mol | 46.5 °C |
| GACCGCGAAAGCGTGGTC ((((((....)))..))) | -18.6 kcal/mol | 50.9 °C |
| GACCGCGGAAACACGGCC (.(((.(....).))).) | -22.2 kcal/mol | 37 °C |
| GACCGCGGAAACGCGACC (..((((....))))..) | -7.67 kcal/mol | 28.9 °C |
| GACCGCGGAAACGCGATC ((.((((....)))).)) | -14.8 kcal/mol | 50.7 °C |

| Sequence | folding enthalpy [1] | Tm [2] |
| --- | --- | --- |
| GACCGGCGAAAGCCTGTC (((.(((....))).))) | -22.3 kcal/mol | 49.6 °C |
| GACCGGGGAAACTCGGTC (((((.(....).))))) | -50.3 kcal/mol | 56.3 °C |
| GACCGTGAAAACGGTC ((((((....)))))) | -41.1 kcal/mol | 68.1 °C |
| GACCGTGCGAAAGCAGTC (((..(((....)))))) | -11.4 kcal/mol | 29.6 °C |
| GACCGTGGAAACACGACC (..((((....))))..) | -10.8 kcal/mol | 28 °C |
| GACCTACGAAAGTAAGTC (((.(((....))).))) | -23.1 kcal/mol | 38 °C |
| GACCTACGAAAGTACGTC (((.(((....))).))) | -24.6 kcal/mol | 36.2 °C |
| GACCTAGGAAACTAGGCC (.(((((....))))).) | -19.3 kcal/mol | 39.5 °C |
| GACCTCACGAAAGTGGTC (((..(((....)))))) | -20.7 kcal/mol | 37.4 °C |
| GACCTCCGAAAGGAAGTC (((.(((....))).))) | -26.1 kcal/mol | 44.7 °C |
| GACCTCGGAAACGAGGCC (.(((((....))))).) | -13 kcal/mol | 55.4 °C |
| GACCTGCGAAAGCACGTC (((.(((....))).))) | -25.4 kcal/mol | 42.8 °C |
| GACCTGGGAAACTGGGTC ((((..(....)..)))) | -25 kcal/mol | 44.4 °C |
| GACCTTGAAAAAGGTC ((((((....)))))) | -33.4 kcal/mol | 56.8 °C |
| GACCTTGGAAACAAGGTC (((((((....))))))) | -40.6 kcal/mol | 63 °C |
| GACCTTGGAAACAGGGTC ((((.((....)).)))) | -31.5 kcal/mol | 47 °C |
| GACGAAGGAAACTTTGTC (((.(((....))).))) | -28.3 kcal/mol | 41.6 °C |
| GACGACGAAAGTCAAGTC ((((((....)))..))) | -23.8 kcal/mol | 45.9 °C |
| GACGACGAAAGTCGGGTC ((((((....)))..))) | -12.8 kcal/mol | 64.1 °C |
| GACGACGGAAACGTCGCC (.(((((....))))).) | -12.2 kcal/mol | 53.1 °C |
| GACGAGAAATCGTC (((((....))))) | -28.1 kcal/mol | 51.2 °C |
| GACGAGCGAAAGCTGTC (((.(((....)))))) | -32.3 kcal/mol | 53 °C |

From the array DNA melting data of Ke et al. (doi:10.1101/2024.01.08.574731)
